# Test results published in ChEMBL document CHEMBL4622841, “Structural modifications of indolinones bearing a pyrrole moiety and discovery of a multi-kinase inhibitor with potent antitumor activity” (Bioorg Med Chem, 2020).
# Tests used:
# [1] = target: Platelet-derived growth factor receptor beta (Homo sapiens, UniProt P09619); assay: Inhibition of N-terminal GST-fused human PDGFRbeta cytoplasmic domain (557 to 1106 (end) residues) expressed in baculovirus expression system using FAM-labeled peptide and ATP as substrate preincubated for 10 mins followed by substrate addition measured after 1 hr by mobility shift assay
# [2] = target: Vascular endothelial growth factor receptor 2 (Homo sapiens, UniProt P35968); assay: Inhibition of N-terminal GST fused human VEGFR2 cytoplasmic domain (790 to 1356 (end) residues) expressed in baculovirus expression system using FAM-labeled peptide and ATP as substrate preincubated for 10 mins followed by substrate addition measured after 1 hr by mobility shift assay
# [3] = Inhibition of GST-tagged human recombinant VEGFR3 cytoplasmic domain (800 to 1297 residues) Q890H/V1128L/H1146R mutant expressed in baculovirus expression system using FAM-labeled peptide and ATP as substrate preincubated for 10 mins followed by substrate addition measured after 1 hr by mobility shift assay
# [4] = Inhibition of N-terminal GST-tagged human recombinant PDGFRalpha D842I mutant expressed in baculovirus-infected Sf9 cells using FAM-labeled peptide and ATP as substrate preincubated for 10 mins followed by substrate addition measured after 1 hr by mobility shift assay
# [5] = target: Tyrosine-protein kinase Lyn (Homo sapiens, UniProt P07948); assay: Inhibition of LYN (unknown origin) using FAM-labeled peptide and ATP as substrate preincubated for 10 mins followed by substrate addition measured after 1 hr by mobility shift assay
# [6] = Toxicity in nu/nu mouse xenografted with human HT-29 cells assessed as effect on body weight at 100 mg/kg, po qd for 18 days; format: organism-based; conditions: in vivo, 432 h
# Summary of the method: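 Female nu/nu mice, 4–6 weeks old, implanted subcutaneously in the right flank with HT-29 cells (2×10⁶/mL). Once tumours reached 200 mm³, mice randomised to groups (n = 6) and dosed orally once daily at 100 mg/kg for 18 days. Body weight monitored during treatment. Results given as mean ± SD.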
# [7] = target: Cyclin-dependent kinase 2 (Homo sapiens, UniProt P24941); assay: Inhibition of CDK2 (unknown origin) using FAM-labeled peptide and ATP as substrate preincubated for 10 mins followed by substrate addition measured after 1 hr by mobility shift assay
# [8] = Intrinsic clearance in human liver microsomes; format: ADME, Microsome; conditions: read-out: CLH
# [9] = Half life in human liver microsomes; format: ADME, Microsome
# HT-29 = assay: Antitumor activity against human HT-29 cells xenografted in nu/nu mouse assessed as tumour growth inhibition at 100 mg/kg, po qd for 18 days and measured twice per week by vernier caliper method; format: functional; conditions: HT-29, po, 432 h, read-out: TGI
# Chain of Platelet-derived growth factor receptor beta (P09619 whole entry, the tested form may be a part): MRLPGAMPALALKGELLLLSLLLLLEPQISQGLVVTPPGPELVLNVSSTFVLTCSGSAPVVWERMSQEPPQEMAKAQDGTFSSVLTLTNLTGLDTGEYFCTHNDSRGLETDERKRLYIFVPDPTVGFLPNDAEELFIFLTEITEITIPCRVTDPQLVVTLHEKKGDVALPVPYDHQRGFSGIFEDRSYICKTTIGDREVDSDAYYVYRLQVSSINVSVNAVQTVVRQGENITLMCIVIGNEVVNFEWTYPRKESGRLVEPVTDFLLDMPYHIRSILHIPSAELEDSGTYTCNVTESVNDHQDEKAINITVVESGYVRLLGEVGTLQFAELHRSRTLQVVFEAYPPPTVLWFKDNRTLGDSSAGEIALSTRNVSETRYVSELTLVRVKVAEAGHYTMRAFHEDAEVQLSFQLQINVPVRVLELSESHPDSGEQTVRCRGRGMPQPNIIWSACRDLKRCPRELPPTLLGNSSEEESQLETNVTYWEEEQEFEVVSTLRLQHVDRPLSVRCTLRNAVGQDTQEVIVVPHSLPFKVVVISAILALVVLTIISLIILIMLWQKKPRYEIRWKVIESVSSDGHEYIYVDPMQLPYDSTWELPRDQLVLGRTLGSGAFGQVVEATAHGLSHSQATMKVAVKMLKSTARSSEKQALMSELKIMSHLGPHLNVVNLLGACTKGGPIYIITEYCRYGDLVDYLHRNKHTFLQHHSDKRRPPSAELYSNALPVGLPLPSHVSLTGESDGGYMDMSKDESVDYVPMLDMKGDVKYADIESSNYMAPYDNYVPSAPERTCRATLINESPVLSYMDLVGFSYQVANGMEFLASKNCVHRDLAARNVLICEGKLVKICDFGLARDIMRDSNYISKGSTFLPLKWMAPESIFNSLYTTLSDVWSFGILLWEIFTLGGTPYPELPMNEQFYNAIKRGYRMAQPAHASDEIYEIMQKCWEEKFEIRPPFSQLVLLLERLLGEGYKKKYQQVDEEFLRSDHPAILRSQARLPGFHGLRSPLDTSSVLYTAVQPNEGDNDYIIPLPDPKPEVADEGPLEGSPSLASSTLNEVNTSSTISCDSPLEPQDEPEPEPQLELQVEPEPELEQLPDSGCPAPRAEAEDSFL
# Chain of Vascular endothelial growth factor receptor 2 (P35968 whole entry, the tested form may be a part): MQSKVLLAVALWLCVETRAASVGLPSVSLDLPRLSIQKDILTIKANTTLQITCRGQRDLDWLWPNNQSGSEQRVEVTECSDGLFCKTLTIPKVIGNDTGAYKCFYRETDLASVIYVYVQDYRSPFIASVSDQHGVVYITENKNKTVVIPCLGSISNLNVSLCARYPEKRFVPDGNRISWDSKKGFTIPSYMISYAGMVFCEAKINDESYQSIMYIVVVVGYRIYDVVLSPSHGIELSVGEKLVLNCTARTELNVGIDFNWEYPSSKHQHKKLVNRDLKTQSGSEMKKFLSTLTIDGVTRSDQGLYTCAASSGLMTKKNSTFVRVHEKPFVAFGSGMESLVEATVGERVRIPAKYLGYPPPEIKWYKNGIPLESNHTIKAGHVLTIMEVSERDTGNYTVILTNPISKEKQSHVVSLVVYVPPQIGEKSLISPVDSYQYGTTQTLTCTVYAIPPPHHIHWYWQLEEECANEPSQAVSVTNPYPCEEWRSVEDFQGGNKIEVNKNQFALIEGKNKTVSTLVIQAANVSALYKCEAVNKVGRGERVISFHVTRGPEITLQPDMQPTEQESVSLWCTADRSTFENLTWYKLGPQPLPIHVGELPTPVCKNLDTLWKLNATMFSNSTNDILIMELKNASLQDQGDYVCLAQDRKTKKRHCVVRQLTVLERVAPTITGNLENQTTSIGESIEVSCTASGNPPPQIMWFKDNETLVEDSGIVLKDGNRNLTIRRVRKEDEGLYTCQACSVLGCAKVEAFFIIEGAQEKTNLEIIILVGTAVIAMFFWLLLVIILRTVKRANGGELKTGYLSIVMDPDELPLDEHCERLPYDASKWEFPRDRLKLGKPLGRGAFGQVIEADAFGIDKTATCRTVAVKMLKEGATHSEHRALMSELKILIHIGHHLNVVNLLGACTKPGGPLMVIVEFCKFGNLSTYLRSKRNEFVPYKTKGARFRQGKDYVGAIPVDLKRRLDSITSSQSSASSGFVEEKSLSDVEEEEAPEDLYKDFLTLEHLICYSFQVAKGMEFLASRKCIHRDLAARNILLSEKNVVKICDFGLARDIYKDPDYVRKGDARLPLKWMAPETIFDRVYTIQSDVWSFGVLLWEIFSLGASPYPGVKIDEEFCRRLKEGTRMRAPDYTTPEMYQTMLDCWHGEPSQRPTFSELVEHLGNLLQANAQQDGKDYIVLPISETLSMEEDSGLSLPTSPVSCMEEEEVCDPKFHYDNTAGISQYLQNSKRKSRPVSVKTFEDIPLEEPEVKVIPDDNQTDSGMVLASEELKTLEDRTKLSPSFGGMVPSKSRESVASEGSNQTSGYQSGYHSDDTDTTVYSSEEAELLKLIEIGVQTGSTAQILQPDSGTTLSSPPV
# Chain of Tyrosine-protein kinase Lyn (P07948 whole entry): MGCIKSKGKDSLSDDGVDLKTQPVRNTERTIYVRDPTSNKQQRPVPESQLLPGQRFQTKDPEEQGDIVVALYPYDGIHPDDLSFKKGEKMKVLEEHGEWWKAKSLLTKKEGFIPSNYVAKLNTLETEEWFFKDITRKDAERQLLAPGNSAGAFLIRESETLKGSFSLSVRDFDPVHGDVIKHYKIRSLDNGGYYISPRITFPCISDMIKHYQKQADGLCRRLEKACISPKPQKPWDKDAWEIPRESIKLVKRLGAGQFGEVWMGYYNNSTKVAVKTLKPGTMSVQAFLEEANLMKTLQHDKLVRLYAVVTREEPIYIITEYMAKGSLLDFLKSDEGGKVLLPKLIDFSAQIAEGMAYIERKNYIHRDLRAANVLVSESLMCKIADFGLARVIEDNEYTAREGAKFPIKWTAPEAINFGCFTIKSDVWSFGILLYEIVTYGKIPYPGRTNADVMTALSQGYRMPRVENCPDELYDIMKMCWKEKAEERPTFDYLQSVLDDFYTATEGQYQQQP
IC50 [1] [nM],Compound,also measured
> 300,COC(=O)c1ccc2c(c1)NC(=O)/C2=C(\Nc1cnc(-n2cccc2CN2CCN(C)CC2)c(C)c1)c1ccccc1,IC50 [2]: > 1000 nM
32,COC(=O)c1ccc2c(c1)NC(=O)/C2=C(\Nc1ccc(-n2c(C)ccc2CN(C)C)nc1)c1ccccc1,–
45.3,COC(=O)c1ccc2c(c1)NC(=O)/C2=C(\Nc1ccc(-n2c(C)ccc2CN(C)C)cc1)c1ccccc1,–
71,COC(=O)c1ccc2c(c1)NC(=O)/C2=C(\Nc1cnc(-n2cccc2CN(C)C)c(C)c1)c1ccccc1,IC50 [2]: > 1000 nM
26,COC(=O)c1ccc2c(c1)NC(=O)/C2=C(\Nc1ccc(-n2cccc2CN(C)C)nc1)c1ccccc1,–
31,COC(=O)c1ccc2c(c1)NC(=O)/C2=C(\Nc1ccc(-n2cccc2CN(C)C)c(C)c1)c1ccccc1,–
11,COC(=O)c1ccc2c(c1)NC(=O)/C2=C(\Nc1ccc(-n2cccc2CN(C)C)cc1)c1ccccc1,–

# More lines, now with the values behind:
Compound,IC50 [1] [nM],also measured
CCN(CC)Cc1ccc(C)n1-c1ccc(N/C(=C2\C(=O)Nc3cc(C(=O)OC)ccc32)c2ccccc2)cc1,23.8,–
COC(=O)c1ccc2c(c1)NC(=O)/C2=C(\Nc1ccc(-n2cccc2CN2CCN(C)CC2)nc1)c1ccccc1,114,–
COC(=O)c1ccc2c(c1)NC(=O)/C2=C(\Nc1ccc(N(C)C(=O)CN2CCN(C)CC2)cc1)c1ccccc1 [NINTEDANIB],–,IC50 [3]: 3 nM; IC50 [4]: 1.9 nM; IC50 [5]: 55 nM; Activity [6]: Non-Toxic; IC50 [7]: > 1000 nM; CLint scaled [8]: 63.5 mL/min/kg; half-life [9]: 27.4 min; inhibition in vivo at 100 mg/kg (HT-29): 44.3%
COC(=O)c1ccc2c(c1)NC(=O)/C2=C(\Nc1ccc(-n2c(C)ccc2CN2CCOCC2)cc1)c1ccccc1,37,–
COC(=O)c1ccc2c(c1)NC(=O)/C2=C(\Nc1ccc(-n2c(C)ccc2CN2CCN(C)CC2)nc1)c1ccccc1,123,–
COC(=O)c1ccc2c(c1)NC(=O)/C2=C(\Nc1ccc(-n2cccc2CN2CCN(C)CC2)cc1)c1ccccc1,55,–
COC(=O)c1ccc2c(c1)NC(=O)/C2=C(\Nc1ccc(-n2cccc2CN2CCN(C)CC2)c(C)c1)c1ccccc1,206,–
